From ChEMBL document CHEMBL1128732, “Synthesis and anticonvulsant activity of N-benzylpyrrolo[2,3-d]-, -pyrazolo[3,4-d]-, and -triazolo[4,5-d]pyrimidines: imidazole ring-modified analogues of 9-(2-fluorobenzyl)-6-(methylamino)-9H-purine” (J Med Chem, 1995)

What was measured:
[1] = tested on: Rattus norvegicus; test: The compound was tested for anticonvulsant activity against maximal electroshock-induced seizures after intraperitoneal administration in rats; assay type: functional
Method in brief: (§1)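 Male Wistar rats (Charles River) challenged with maximal electroshock. ED50 is the dose protecting 50% of animals against the hind limb extensor component, calculated by the Miller–Tainter method. With standard error: at least 12 animals per dose level, four doses per compound. Without standard error: three doses, six animals per point. Some compounds were given as the hydrochloride.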

[2] = tested on: Rattus norvegicus; test: The compound was tested for anticonvulsant activity against maximal electroshock-induced seizures after peroral administration in rats; assay type: functional; method in brief: as §1
[3] = Partition coefficient (logP); assay type: physicochemical; details: octanol/water
Method in brief: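 Octanol–water partition measured with a carbonate-buffered aqueous phase adjusted to pH 10.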

[4] = pKa value of the compound; assay type: physicochemical

Q: For `Nc1ncnc2c1cnn2Cc1ccccc1`, which ED50 ([1]; Rattus norvegicus, ip) is on record?
A: > 25 mg/kg

Q: For `CN(C)c1ncnc2c1ccn2Cc1ccccc1F`, which ED50 [1] is on record?
A: 11 mg/kg

Q: And the ED50 [2]?
A: 12 mg/kg

Q: With `CNc1ncnc2c1cnn2Cc1ccccc1` as the compound, how does the ED50 ([1]; Rattus norvegicus, ip) read?
A: 7 mg/kg

Q: What about the ED50 ([2]; Rattus norvegicus, po) of the same compound?
A: 15 mg/kg

Q: Which logP [3] does the source give for `CNc1ncnc2c1nnn2Cc1ccccc1F` here?
A: 2.05

Q: And the pKa [4]?
A: 2.49

Q: What about the ED50 ([1]; Rattus norvegicus, ip) of the same compound?
A: 3 mg/kg

Q: What about the ED50 ([2]; Rattus norvegicus, po) of the same compound?
A: 8 mg/kg

Q: Which results are given for `Nc1ncnc2c1cnn2Cc1ccccc1F`?
A: ED50 ([1]; Rattus norvegicus, ip): 8 mg/kg; ED50 ([2]; Rattus norvegicus, po): 14 mg/kg

Q: For `c1ccc(Cn2ccc3c(NC4CC4)ncnc32)cc1`, which ED50 ([1]; Rattus norvegicus, ip) is on record?
A: 36 mg/kg

Q: With `Fc1ccccc1Cn1ccc2c(NC3CC3)ncnc21` as the compound, how does the ED50 ([1]; Rattus norvegicus, ip) read?
A: > 50 mg/kg

Q: For `CNc1ncnc2c1cnn2Cc1ccccc1F`, which logP [3] is on record?
A: 1.94

Q: And the pKa [4]?
A: 4.4

Q: And the ED50 ([1]; Rattus norvegicus, ip)?
A: 6 mg/kg

Q: What about the ED50 ([2]; Rattus norvegicus, po) of the same compound?
A: 8 mg/kg

Q: For `CNc1ncnc2c1ccn2Cc1ccccc1F`, which logP [3] is on record?
A: 2.11

Q: What about the pKa [4] of the same compound?
A: 5.56

Q: What about the ED50 ([1]; Rattus norvegicus, ip) of the same compound?
A: 6 mg/kg

Q: What about the ED50 ([2]; Rattus norvegicus, po) of the same compound?
A: 12 mg/kg

Q: Which ED50 ([1]; Rattus norvegicus, ip) does the source give for `Nc1ncnc2c1nnn2Cc1ccccc1F` here?
A: > 25 mg/kg

Q: With `CN(C)c1ncnc2c1ccn2Cc1ccccc1` as the compound, how does the ED50 [1] read?
A: 15 mg/kg

Q: What does the source list for `Nc1ncnc2c1ncn2Cc1ccccc1F`?
A: ED50 [1]: 4.5 mg/kg; ED50 [2]: 12 mg/kg

Q: For `CNc1ncnc2c1ncn2Cc1ccccc1F` [BW-A78U], which ED50 [1] is on record?
A: 1.7 mg/kg

Q: And the ED50 [2]?
A: 2.5 mg/kg

Q: Which results are given for `O=C1NC(=O)C(c2ccccc2)(c2ccccc2)N1` [PHENYTOIN]?
A: ED50 [1]: 10 mg/kg; ED50 [2]: 20 mg/kg
